Experiment [1] has as its system Ralstonia solanacearum. As to the kind of experiment: Antibacterial activity against Ralstonia solanacearum in tobacco plant assessed as control efficacy at 500 ug/ml measured after 21 days of spraying under green house conditions. It is filed as functional. The essentials: (§1)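 Tobacco seedlings were raised by floating cultivation at 25 °C for 30 d, then transplanted at about the three-leaf stage into pots of 500 g soil, one plant per pot. Plants were sprayed with compound solutions. Morbidity and disease index were recorded per a standard disease investigation and classification protocol at 7, 14 and 21 d, with blank and negative controls.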

The subject of experiment [2] is Ralstonia solanacearum. As to the kind of experiment: Antibacterial activity against Ralstonia solanacearum in tobacco plant assessed as plant morbidity at 500 ug/ml measured after 21 days of spraying under green house conditions. Type of experiment: functional. A digest of the protocol: as §1
The test system of experiment [3] is Ralstonia solanacearum. As to the kind of experiment: Antibacterial activity against Ralstonia solanacearum in tobacco plant assessed as plant morbidity at 500 ug/ml measured after 14 days of spraying under green house conditions. Type of experiment: functional. The essentials:
as §1

In experiment [4] the test system is Ralstonia solanacearum. As to the kind of experiment: Antibacterial activity against Ralstonia solanacearum in tobacco plant assessed as control efficacy at 500 ug/ml measured after 14 days of spraying under green house conditions. It is filed as functional. A digest of the protocol: as §1
The subject of experiment [5] is Ralstonia solanacearum. As to the kind of experiment: Antibacterial activity against Ralstonia solanacearum in tobacco plant assessed as plant morbidity at 500 ug/ml measured after 7 days of spraying under green house conditions. It is filed as functional. A digest of the protocol: as §1
The subject of experiment [6] is Ralstonia solanacearum. As to the kind of experiment: Antibacterial activity against Ralstonia solanacearum in tobacco plant assessed as disease index at 500 ug/ml measured after 7 days of spraying under green house conditions. Type of experiment: functional. A digest of the protocol: as §1
Experiment [7] deals with Ralstonia solanacearum. As to the kind of experiment: Antibacterial activity against Ralstonia solanacearum in tobacco plant assessed as disease index at 500 ug/ml measured after 14 days of spraying under green house conditions. It is filed as functional. The essentials: as §1
The test system of experiment [8] is Ralstonia solanacearum. As to the kind of experiment: Antibacterial activity against Ralstonia solanacearum in tobacco plant assessed as disease index at 500 ug/ml measured after 21 days of spraying under green house conditions. Type of experiment: functional. A digest of the protocol: as §1
Experiment [9] relates to Ralstonia solanacearum. As to the kind of experiment: Antibacterial activity against Ralstonia solanacearum in tobacco plant assessed as control efficacy at 500 ug/ml measured after 7 days of spraying under green house conditions. Type of experiment: functional. A digest of the protocol:
as §1

The test system of experiment [10] is Ralstonia solanacearum. As to the kind of experiment: Antibacterial activity against Ralstonia solanacearum assessed as growth inhibition at 200 ug/ml by turbidometer test (beneficial crop tobacco plant). Type of experiment: functional.
Experiment [11] has as its system Ralstonia solanacearum. As to the kind of experiment: Antibacterial activity against Ralstonia solanacearum assessed as growth inhibition by turbidometer test (beneficial crop tobacco plant). Type of experiment: functional, organism-based.
Experiment [12] has as its system Ralstonia solanacearum. As to the kind of experiment: Antibacterial activity against Ralstonia solanacearum assessed as growth inhibition at 500 ug/ml by turbidometer test (beneficial crop tobacco plant). Type of experiment: functional.
Experiment [13] deals with Ralstonia solanacearum. As to the kind of experiment: Antibacterial activity against Ralstonia solanacearum in tobacco field assessed as inhibition of disease at 540 g/ha measured after 7 days of spraying. It is filed as functional, organism-based. A digest of the protocol: (§2)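 Field trial with foliar spraying, scored 7, 14 and 21 d after treatment. Disease index = (4W + 3X + 2Y + Y)/4A from the plant disease classification sums. Inhibition % = (CK − PT1)/CK × 100, where CK is an untreated blank field. Statistics by ANOVA.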

Experiment [14] relates to Ralstonia solanacearum. As to the kind of experiment: Antibacterial activity against Ralstonia solanacearum in tobacco field assessed as inhibition of disease at 540 g/ha measured after 14 days of spraying. It is filed as functional, organism-based. The essentials:
as §2

The subject of experiment [15] is Ralstonia solanacearum. As to the kind of experiment: Antibacterial activity against Ralstonia solanacearum in tobacco field assessed as inhibition of disease at 540 g/ha measured after 21 days of spraying. Type of experiment: functional, organism-based. A digest of the protocol: as §2
Experiment [16] relates to Ralstonia solanacearum. As to the kind of experiment: Antibacterial activity against Ralstonia solanacearum in tobacco field assessed as inhibition of disease at 405 g/ha measured after 14 days of spraying. It is filed as functional. The essentials: as §2
The subject of experiment [17] is Ralstonia solanacearum. As to the kind of experiment: Antibacterial activity against Ralstonia solanacearum in tobacco field assessed as inhibition of disease at 405 g/ha measured after 21 days of spraying. It is filed as functional. A digest of the protocol: as §2
Experiment [18] has as its system Ralstonia solanacearum. As to the kind of experiment: Antibacterial activity against Ralstonia solanacearum in tobacco field assessed as inhibition of disease at 405 g/ha measured after 7 days of spraying. Type of experiment: functional. The essentials: as §2
Setting [19] is: Ralstonia solanacearum, read-out: EC50.

≈ marks a conversion by molar mass, not a printed value.

A word on the inhibition: it is the relative decrease from the control value, in per cent. The EC50 is the concentration that produces a half-maximal response.

With COPPER HYDROXIDE [listing 1 of 2 here], the figures for the Efficacy with Ralstonia solanacearum [1], with Ralstonia solanacearum [4] and in the experiment with Ralstonia solanacearum [9] were 0%, 3.4% and 41.9%, respectively. The Activity with Ralstonia solanacearum [2] turned out to be 100%; in the experiment on Ralstonia solanacearum [3] it was 100%; in the experiment on Ralstonia solanacearum [5], 50.3%; with Ralstonia solanacearum [6] it was 53.3%; with Ralstonia solanacearum [7] it was 95%; in the experiment on Ralstonia solanacearum [8], 100%.
As to `CCS(=O)(=O)c1nnc(-c2ccccc2)o1`, the Efficacy in the experiment on Ralstonia solanacearum [1] is 8.3%; in the experiment with Ralstonia solanacearum [4], 12%; in the experiment on Ralstonia solanacearum [9], 34.6%. Further, the Activity with Ralstonia solanacearum [2] is 100%; in the experiment with Ralstonia solanacearum [3], 100%; with Ralstonia solanacearum [5] it was 60%; in the experiment with Ralstonia solanacearum [6], 60%; in the experiment with Ralstonia solanacearum [7], 86.7%; with Ralstonia solanacearum [8] it was 91.7%. Also, in the experiment on Ralstonia solanacearum [10], the inhibition at 200 µg/mL turned out to be 100%. Moreover, the EC50 in the experiment with Ralstonia solanacearum [11] (setting [19]) was determined as 39.8 µg/mL (≈ 167 µM). Besides, the inhibition at 500 µg/mL in the experiment on Ralstonia solanacearum [12] was 100%.
Regarding `CS(=O)(=O)c1nnc(-c2ccccc2Br)o1`, the inhibition at 200 µg/mL with Ralstonia solanacearum [10] is 9.9%. Moreover, the inhibition at 500 µg/mL in the experiment on Ralstonia solanacearum [12] is 14.2%.
In the case of `CS(=O)(=O)c1nnc(-c2ccc(Cl)c([N+](=O)[O-])c2)o1`, the inhibition at 200 µg/mL in the experiment with Ralstonia solanacearum [10] was 0%. Moreover, the inhibition at 500 µg/mL in the experiment on Ralstonia solanacearum [12] was 20.1%.
With COPPER HYDROXIDE [listing 2 of 2 here], the EC50 in the experiment on Ralstonia solanacearum [11] came out at 45.9 µg/mL.
On to `CCS(=O)(=O)c1nnc(Cc2ccc(Cl)cc2)o1`, for which the inhibition at 200 µg/mL with Ralstonia solanacearum [10] stood at 18.7%. In the experiment on Ralstonia solanacearum [12], the inhibition at 500 µg/mL is 31.4%.
For the compound `CCS(=O)(=O)c1nnc(-c2ccc(F)cc2F)o1`, the inhibition at 200 µg/mL in the experiment with Ralstonia solanacearum [10] came to 92.3%. The EC50 in the experiment with Ralstonia solanacearum [11] (setting [19]) amounted to 60.3 µg/mL (≈ 220 µM). The inhibition at 500 µg/mL in the experiment with Ralstonia solanacearum [12] was found to be 100%.
As to `COc1ccc(-c2nnc(S(C)(=O)=O)o2)cc1OC`, the inhibition at 200 µg/mL with Ralstonia solanacearum [10] was 6%. Also, in the experiment on Ralstonia solanacearum [12], the inhibition at 500 µg/mL worked out at 10.1%.
Turning to Saisentong, the results for the Efficacy with Ralstonia solanacearum [1], with Ralstonia solanacearum [4] and in the experiment on Ralstonia solanacearum [9] were 21.7%, 59.3% and 92.7%, respectively. Further, the Activity is 100% with Ralstonia solanacearum [2]; 73.3% in the experiment on Ralstonia solanacearum [3]; 6.7% with Ralstonia solanacearum [5]; 6.7% in the experiment on Ralstonia solanacearum [6]; 40% with Ralstonia solanacearum [7]; 78.3% with Ralstonia solanacearum [8]. In addition, the inhibition in the experiment with Ralstonia solanacearum [10] was 100%; in the experiment on Ralstonia solanacearum [13] it was 61.2%; in the experiment with Ralstonia solanacearum [14], 71.1%; in the experiment on Ralstonia solanacearum [12], 100%; with Ralstonia solanacearum [15], 67.3%.
For the compound `CCS(=O)(=O)c1nnc(-c2ccc(F)c(F)c2)o1`, the inhibition at 200 µg/mL with Ralstonia solanacearum [10] amounted to 46.7%. Further, in the experiment with Ralstonia solanacearum [12], the inhibition at 500 µg/mL was 52%.
On to `CCS(=O)(=O)c1nnc(-c2ccc(OC)c(OC)c2)o1`, for which, in the experiment with Ralstonia solanacearum [10], the inhibition at 200 µg/mL is 2.8%. In addition, the inhibition at 500 µg/mL with Ralstonia solanacearum [12] stood at 9.3%.
On to `CS(=O)(=O)c1nnc(-c2ccc(F)c(F)c2)o1`, for which the inhibition at 200 µg/mL in the experiment on Ralstonia solanacearum [10] amounted to 11.1%. Moreover, the inhibition at 500 µg/mL with Ralstonia solanacearum [12] amounted to 12%.
For `CCS(=O)(=O)c1nnc(-c2ccc(C)cc2)o1`, the inhibition at 200 µg/mL with Ralstonia solanacearum [10] is 15%. Also, the inhibition at 500 µg/mL in the experiment with Ralstonia solanacearum [12] was found to be 39%.
With `CCS(=O)(=O)c1nnc(-c2ccc(Cl)c([N+](=O)[O-])c2)o1`, the inhibition at 200 µg/mL in the experiment with Ralstonia solanacearum [10] amounted to 17%. Further, the inhibition at 500 µg/mL in the experiment on Ralstonia solanacearum [12] stood at 46%.
Take `CS(=O)(=O)c1nnc(Cc2ccc(Cl)cc2)o1`: the inhibition at 200 µg/mL with Ralstonia solanacearum [10] was 19.2%. In addition, the inhibition at 500 µg/mL with Ralstonia solanacearum [12] was 31%.
Regarding `CCS(=O)(=O)c1nnc(-c2ccc(F)cc2)o1`, the figures for the Efficacy in the experiment on Ralstonia solanacearum [1], in the experiment with Ralstonia solanacearum [4] and in the experiment on Ralstonia solanacearum [9] were 38.3%, 59.3% and 85.5%, respectively. Moreover, the Activity with Ralstonia solanacearum [2] is 100%; in the experiment on Ralstonia solanacearum [3] it was 60%; in the experiment with Ralstonia solanacearum [5], 13.3%; in the experiment with Ralstonia solanacearum [6], 13.3%; in the experiment on Ralstonia solanacearum [7], 40%; in the experiment on Ralstonia solanacearum [8] it was 61.7%. Besides, the “inhibition (INH)” value is 68.8% with Ralstonia solanacearum [16], 71.9% in the experiment with Ralstonia solanacearum [17] and 65.3% in the experiment with Ralstonia solanacearum [18]. The inhibition at 200 µg/mL in the experiment on Ralstonia solanacearum [10] worked out at 100%. In addition, the EC50 in the experiment on Ralstonia solanacearum [11] (setting [19]) turned out to be 32.1 µg/mL (≈ 125 µM). Moreover, the inhibition at 500 µg/mL in the experiment with Ralstonia solanacearum [12] worked out at 100%.
With `CCS(=O)(=O)c1nnc(-c2cccc(F)c2)o1`, the inhibition at 200 µg/mL in the experiment on Ralstonia solanacearum [10] was found to be 100%. For the same compound, the EC50 in the experiment with Ralstonia solanacearum [11] (setting [19]) amounted to 47.9 µg/mL (≈ 187 µM). Also, in the experiment with Ralstonia solanacearum [12], the inhibition at 500 µg/mL turned out to be 100%.

Values taken from ChEMBL document CHEMBL3046475, “Inhibition of tobacco bacterial wilt with sulfone derivatives containing an 1,3,4-oxadiazole moiety” (J Agric Food Chem, 2012).
